Results collected from several papers.
Target: D(2) dopamine receptor (DRD2, Homo sapiens, UniProt P14416)

| Compound | assay | test system | conditions | quantity | value |
| --- | --- | --- | --- | --- | --- |
| CCc1ccc(OCC(=O)N2CCN(Cc3ccc4c(c3)OCO4)CC2)c(Br)c1 | enzyme activity, inhibitor |  | 10 µM | inhibition | 23.1% |
| CCN(CC)CCCC[C@H](NC(=O)[C@H](CC(C)C)NC(=O)[C@H](C)NC(=O)[C@H](Cc1ccccc1)NC(=O)c1ccc(C(C)(C)C)cc1)C(=O)N[C@@H](CO)C(=O)OC | ligand displacement, radioligand |  | 10 µM | inhibition | 40% |
| C[C@H](C(=O)N[C@H]1COc2ccccc2[C@@H]1S(C)(=O)=O)c1ccc(F)cc1 | cell-free assay |  | 10 µM | inhibition | -3% |
| N#CC1(c2ccccn2)CCN(Cc2cc(C(=O)O)c(=O)n3ccccc23)CC1 | cell-free assay |  | 10 µM | inhibition | -16.8% |
| c1ccc(C(NCCNC(c2ccccc2)c2ccccc2)c2ccccc2)cc1 | cell-free assay |  | 10 µM | inhibition | 31% |
| CNc1nc2cc(OCCCCN3CCC(c4cccc(Cl)c4Cl)CC3)ccc2s1 | β-arrestin recruitment, agonist | HTLA |  | Emax | < 20% |
| COc1ccc(N=Nc2ccc3[nH]cc(CCN(C)C)c3c2)cc1 | ligand displacement, radioligand |  | 10 µM | inhibition | < 50% |
| COCc1c(-c2cc3cc(C)cc(OC)c3s2)c2c(N)ncnn2c1CN1CCNC(=O)C1 | ligand displacement, radioligand |  | 10 µM | inhibition | 19% |
| CN(CCN1CCC(OC(=O)Nc2ccccc2-c2ccccc2)CC1)C(=O)c1ccc(CN2CCC(C(N)=O)CC2)cc1 | ligand displacement, radioligand |  | 1 µM | inhibition | -8% |
| Clc1ccc2c(C3CCN(CCc4c[nH]c5ccccc45)CC3)c[nH]c2c1 | ligand displacement, radioligand |  | 10 µM | inhibition | 98% |
| c1ccc(C2(N3CCCCC3)CCCCC2)cc1 | enzyme activity, inhibitor |  | 10 µM | inhibition | 18.1% |
| OC(c1ccc(F)cc1)C(F)(F)CCN1CCC(O)(c2ccc(Cl)cc2)CC1 (racemic) | ligand displacement, radioligand |  | 10 µM | inhibition | > 50% |
| COc1ccc(C(=O)NCc2cc(C(C)C)no2)cc1OC1CCN(C)CC1 | ligand displacement, radioligand |  | 10 µM | inhibition | 18% |
| CC(C)Cn1cnc2c(N)nc3ccccc3c21 | ligand displacement, radioligand |  | 10 µM | inhibition | 14% |
| Cc1c(N2CCNCC2)nc2ccc(Br)cc2c1C(=O)NC[C@H](CCC(=O)O)c1ccccc1Cl | ligand displacement |  | 10 µM | inhibition | 2.75% |
| COc1ccc(S(=O)(=O)N2CCCCC2)cc1C | ligand displacement, radioligand |  | 10 µM | inhibition | < 30% |
